Reference: ChEMBL document CHEMBL2046409, “Design and synthesis of active site inhibitors of the human farnesyl pyrophosphate synthase: apoptosis and inhibition of ERK phosphorylation in multiple myeloma cells” (J Med Chem, 2012)
One block for each compound: values may come before it. The source made the active and inactive calls. The calls are words filed in the database; no cut-off is given here.

Columns and labels:
[1] = molecular target: T1, Farnesyl pyrophosphate synthase (Homo sapiens, UniProt P14324); assay: Inhibition of human recombinant N-terminal-His6 tagged FPPS expressed in Escherichia coli BL21 using [14C]IPP and GPP as substrate incubated for 10 mins prior to substrate addition measured after 10 mins by scintillation counting
T1 sequence (P14324 whole entry): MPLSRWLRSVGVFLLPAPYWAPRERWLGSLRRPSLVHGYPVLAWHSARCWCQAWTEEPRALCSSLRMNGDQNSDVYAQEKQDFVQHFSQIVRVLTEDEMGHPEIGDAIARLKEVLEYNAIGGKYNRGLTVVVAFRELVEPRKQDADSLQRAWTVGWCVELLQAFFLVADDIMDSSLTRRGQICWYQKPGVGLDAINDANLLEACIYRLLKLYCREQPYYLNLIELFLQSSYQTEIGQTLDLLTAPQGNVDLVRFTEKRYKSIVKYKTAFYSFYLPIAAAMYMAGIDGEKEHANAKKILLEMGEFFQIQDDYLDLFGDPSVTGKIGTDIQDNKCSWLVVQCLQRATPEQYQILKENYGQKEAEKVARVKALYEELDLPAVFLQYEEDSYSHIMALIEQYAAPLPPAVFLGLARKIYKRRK

[2] = Antiproliferative activity against human JJN-3 after 72 hrs by MTT assay; format: functional; settings: JJN-3, 72 h
[3] = Antiproliferative activity against human KMS-28PE after 72 hrs by MTT assay; format: functional
[4] = molecular target: T1, Farnesyl pyrophosphate synthase; assay: Inhibition of human FPPS using […] as substrate incubated for 30 mins prior to substrate addition measured after 20 mins by scintillation counting
[5] = molecular target: T1, Farnesyl pyrophosphate synthase; assay: Inhibition of human recombinant N-terminal-His6 tagged FPPS expressed in Escherichia coli BL21 using [3H]IPP and GPP as substrate measured after 20 mins by liquid scintillation counting
[6] = Antiproliferative activity against human […] after 72 hrs by MTT assay; format: functional
In short: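 Cells seeded at 10,000/well and rested 2 h, then given compound diluted in culture medium as a half-log series spanning 100 nM–333 μM. Incubated 72 h at 37 °C in 5% CO2. MTT read at OD490.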

[7] = Induction of apoptosis in human KMS-28PE cells assessed as viable cells at 1 uM after 48 hrs by AnnexinV/7AAD staining-based flow cytometric assay (reference value: 93%); format: functional; settings: read-out: Activity
[8] = Induction of apoptosis in human KMS-28PE cells assessed as viable cells at 100 uM after 48 hrs by AnnexinV/7AAD staining-based flow cytometric assay (reference value: 93%); format: functional; settings: read-out: Activity
[9] = Induction of apoptosis in human KMS-28PE cells assessed as early apoptotic cells at 1 uM after 48 hrs by AnnexinV/7AAD staining-based flow cytometric assay (reference value: 1.44%); format: functional
[10] = Induction of apoptosis in human KMS-28PE cells assessed as early apoptotic cells at 100 uM after 48 hrs by AnnexinV/7AAD staining-based flow cytometric assay (reference value: 1.44%); format: functional
[11] = Induction of apoptosis in human KMS-28PE cells assessed as late apoptotic cells at 1 uM after 48 hrs by AnnexinV/7AAD staining-based flow cytometric assay (reference value: 5.18%); format: functional
[12] = Induction of apoptosis in human KMS-28PE cells assessed as late apoptotic cells at 100 uM after 48 hrs by AnnexinV/7AAD staining-based flow cytometric assay (reference value: 5.18%); format: functional
[13] = Induction of apoptosis in human KMS-28PE cells assessed as necrotic cells at 1 uM after 48 hrs by AnnexinV/7AAD staining-based flow cytometric assay (reference value: 0.36%); format: functional
[14] = Induction of apoptosis in human KMS-28PE cells assessed as necrotic cells at 100 uM after 48 hrs by AnnexinV/7AAD staining-based flow cytometric assay (reference value: 0.36%); format: functional
[15] = molecular target: T2, Farnesyl pyrophosphate synthase (Homo sapiens) (UniProt P14324); assay: Inhibition of FPPS in human RPMI8226 cells assessed as inhibition of Ras-mediated ERK phosphorylation at 100 uM up to 20 mins by Western blot analysis; format: cell-based; settings: RPMI-8226
T2 sequence (whole entry): T1 sequence (P14324 whole entry)
In short: (§1)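 RPMI8226 cells serum-starved overnight, then stimulated with 10% FBS with or without 100 μM inhibitor for 0 (starved only), 10 and 20 min. Washed in ice-cold PBS/BSA and lysed in Triton/deoxycholate buffer with protease inhibitors. ERK and pERK detected by Western blot with HRP secondary antibodies and ECL chemiluminescence.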

RPMI-8226 = assay: Inhibition of ERK protein expression level in human RPMI8226 cells at 100 uM up to 20 mins by Western blot analysis; format: functional, cell-based; in short: as §1

SMILES: O=P(O)(O)C(Nc1cc(-c2ccc3[nH]ncc3c2)ccn1)P(=O)(O)O
IC50 [1]: 430 nM

SMILES: O=P(O)(O)C(O)(Cc1cccnc1)P(=O)(O)O [RISEDRONIC ACID]
EC50 [2]: 10000 nM | EC50 [3]: 10600 nM

SMILES: O=P(O)(O)C(Nc1cc(-c2ccc(OC3CCC3)cc2)ccn1)P(=O)(O)O
IC50 [1]: 35 nM | IC50 [5]: 2090 nM

SMILES: O=P(O)(O)C(Nc1cc(-c2ccc(OC3CCCC3)cc2)ccn1)P(=O)(O)O
IC50 [1]: 32 nM | IC50 [5]: 785 nM | EC50 [2]: 8600 nM | EC50 [6]: 3600 nM | EC50 [3]: 3200 nM | viability at 1 µM [7]: 91.8% | viability at 100 µM [8]: 84.8% | Activity [9]: 1.81% | Activity [10]: 5.64% | Activity [11]: 5.94% | Activity [12]: 9.15% | Activity [13]: 0.4% | Activity [14]: 0.46% | inhibition [15]: Active | inhibition (RPMI-8226): inactive

SMILES: Cc1ccc(-c2ccnc(NC(P(=O)(O)O)P(=O)(O)O)c2)cc1
IC50 [1]: 35 nM

SMILES: O=P(O)(O)C(O)(Cn1ccnc1)P(=O)(O)O [ZOLEDRONIC ACID]
EC50 [2]: 9400 nM | EC50 [6]: 10500 nM | EC50 [3]: 6400 nM

Results, then the compound that gave them:

IC50 [1]: > 10000 nM
SMILES: CC(C)=CCC/C(C)=C/CC(C/C=C(\C)CCC=C(C)C)(P(=O)(O)O)P(=O)(O)O [DIGERANYL BISPHOSPHONATE]

IC50 [4]: 100 nM
SMILES: CCCCCCCCCCOc1ccc[n+](CC(P(=O)([O-])O)P(=O)(O)O)c1 (stereo not drawn)

IC50 [1]: 115 nM
SMILES: O=P(O)(O)C(F)(Cc1cncc(-c2ccccc2)c1)P(=O)(O)O

IC50 [1]: 520 nM
SMILES: O=P(O)(O)C(F)(Cc1cncc(-c2ccc3[nH]ncc3c2)c1)P(=O)(O)O
